Measured values gathered from unrelated publications.
Each line is one published result; the experiments were not run side by side.
Target: Ephrin type-A receptor 4 (EPHA4, Homo sapiens, UniProt P54764)

| SMILES | observed | mode | method | tested at | endpoint | result |
| --- | --- | --- | --- | --- | --- | --- |
| Cn1cc(-c2cccc(N3CCc4c(sc5c4CC(C)(C)C5)C3=O)c2CO)cc(Nc2ccncn2)c1=O | enzyme activity | inhibitor |  | 1 µM | inhibition | 3% |
| O=c1[nH]c2ccccc2n1C1CCN(Cc2ccc(-c3[nH]c4cc5ncnc5cc4nc3-c3ccccc3)cc2)CC1 | cell-free assay |  |  | 0.5 µM | remaining signal | 97.1% |
| Cc1nn(C)cc1-c1nc2c(N3CCN(Cc4ccc(Cl)cc4)CC3)c(Cl)cnc2[nH]1 | binding |  | competition with immobilised ligand | 1 µM | remaining binding | 100% |
| Nc1ncc(-c2nc(N3CCOCC3)nc(N3CCOCC3)n2)c(C(F)F)n1 | cell-free assay |  | competition with immobilised ligand | 10 µM | remaining binding | 94% |
| COc1cc(Nc2ncc(F)c(Nc3ccc4c(n3)NC(=O)C(C)(C)O4)n2)cc(OC)c1OC | binding |  | competition with immobilised ligand | 10 µM | inhibition | 69% |
| Cn1cc(-c2cc(F)cc(N3CCn4c(cc5c4CCCC5)C3=O)c2CO)cc(Nc2ccc(N3CCN(C4COC4)CC3)cn2)c1=O | enzyme activity | inhibitor |  | 0.1 µM | inhibition | 12% |
| COc1ncccc1-c1cnn2ccc(N3CCN(C(=O)OC(C)C)CC3)nc12 | binding |  | competition with immobilised ligand | 1 µM | remaining binding | 100% |
| Cn1cncc1[C@](O)(COc1ccc(C#N)cc1-c1ccc(OC(F)(F)F)cc1)c1ccc(C#N)cc1 | cell-free assay |  | competition with immobilised ligand | 1 µM | remaining binding | 100% |
| CC(C)(C)c1cc(C=C(C#N)C#N)cc(Br)c1O | enzyme activity | inhibitor |  | 0.5 µM | remaining activity | 94.7% |
